High-throughput results: PubChem, several laboratories
XBP1 UPR activ – adaptive UPR (XBP1) activation; CHO-XBP1 luciferase reporter, IRE1-XBP1 UPR activation, luminescence; percent of tunicamycin response, DMSO as zero; activation, % at 20 µM; hit rate 0.33% among 330,000; AID 463104;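 active means versus positive control, 20 µM dose yields 30% or more activation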;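 further: 100% = tunicamycin at 10 µg/mL and 0% = DMSO only wells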
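Assay system: IRE1-XBP1 luciferase reporter CHO line. Input: 1000 cells/well. Buffer or medium: F12 with 10% serum. Doses: 20 µM, 1% DMSO. Times: overnight seeding at 37 °C, 6 h compound treatment at 37 °C. Technique: Steady-Glo luciferase glow luminescence, 10 min after reagent addition.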
p97 inhibitor – blocks human p97 ATPase activity; recombinant p97 ATPase, Kinase-Glo ATP luminescence, 3 h; P55072; inhibition, % at 8 µM; hit rate 0.42% among 220,000; in the data active means inhibition above about 15%;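 further: 0% = DMSO vehicle and 100% = wells lacking enzyme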
Target sequence (P55072 whole entry, looked up): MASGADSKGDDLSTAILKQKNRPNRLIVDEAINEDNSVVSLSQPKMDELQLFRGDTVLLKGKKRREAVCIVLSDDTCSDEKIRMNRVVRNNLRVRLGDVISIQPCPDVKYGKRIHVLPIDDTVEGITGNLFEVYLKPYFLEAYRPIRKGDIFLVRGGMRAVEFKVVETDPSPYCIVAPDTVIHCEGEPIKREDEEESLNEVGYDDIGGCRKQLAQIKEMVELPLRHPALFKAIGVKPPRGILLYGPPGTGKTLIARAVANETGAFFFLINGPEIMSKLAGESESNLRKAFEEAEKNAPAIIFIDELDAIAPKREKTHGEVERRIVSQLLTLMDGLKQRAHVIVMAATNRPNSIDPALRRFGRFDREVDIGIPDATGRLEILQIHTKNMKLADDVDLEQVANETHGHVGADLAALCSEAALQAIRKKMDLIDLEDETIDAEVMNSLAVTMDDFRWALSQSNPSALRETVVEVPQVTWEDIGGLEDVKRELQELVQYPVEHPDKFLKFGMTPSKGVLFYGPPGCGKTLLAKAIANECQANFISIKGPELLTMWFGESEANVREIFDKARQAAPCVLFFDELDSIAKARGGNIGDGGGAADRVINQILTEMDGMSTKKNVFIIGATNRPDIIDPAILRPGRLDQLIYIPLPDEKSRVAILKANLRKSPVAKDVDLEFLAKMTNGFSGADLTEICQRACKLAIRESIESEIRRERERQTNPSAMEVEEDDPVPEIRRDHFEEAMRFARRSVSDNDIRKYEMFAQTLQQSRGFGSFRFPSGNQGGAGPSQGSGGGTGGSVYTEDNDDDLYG
CHOP inh – CHOP inhibition in unfolded protein response. CHO-K1 CHOP-promoter luciferase, tunicamycin-induced, 15-18 h. inhibition, % at 10 µM. hit rate 3.8% among 220,000;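 active means compounds that reduced the stress-induced luciferase reporter signal by more than about 70% of percent inhibition, limit read from the data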;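 further: 0% = tunicamycin plus vehicle and 100% = wells without tunicamycin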
HCV NS3 hel inh – blocks Hepatitis C virus NS3 helicase unwinding | NS3 helicase DNA unwinding, Cy5 molecular beacon fluorescence | inhibition, % at 10.9 µM | hit rate 0.56% among 290,000 | AID 1800;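 active means inhibition above the mean of all tested compounds plus 3 SD, set per campaign, cut at about 35% in these data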;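 further: 0% = DMSO wells and 100% = thioflavine S control wells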
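Assay system: hepatitis C virus NS3 helicase domain fragment enzyme. Also added: annealed dual-labelled DNA beacon duplex, ATP-started. Timing: 1 h reaction at 25 °C, ATP-initiated. Technique: Cy5 fluorescence at 0 and 60 min, beacon hairpin quenching. Evaluation: % inhibition of unwinding. Replication: one well per compound.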
UPR CHOP act – activators of apoptotic arm of unfolded protein response (CHOP) | CHO-CHOP luciferase reporter, UPR activation, luminescence; percent of tunicamycin response over DMSO baseline | activation, % at 10 µM | hit rate 0.34% among 330,000 | AID 449763;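 active means at 10 µM dose, activation of 40% or more, normalized to positive control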;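 further: 100% = tunicamycin at 10 µg/mL and 0% = DMSO alone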
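Material: CHO-CHOP cells, stable luciferase reporter of PERK-eIF2a-CHOP signalling; quantity: 500 reporter cells seeded per well; buffer or medium: F12 medium containing 10% fetal bovine serum; compound: one dose, 10 µM in 0.5% DMSO; incubation: 6 h compound treatment, 37 °C; measured by: Steady-Glo luciferase luminescence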
M18AAP inhibitor – PfM18AAP enzyme inhibition. hit rate 1.2% among 290,000. inhibition, % at 7.35 µM. recombinant PfM18AAP, H-Glu-NHMec fluorogenic cleavage. AID 1822;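 active means inhibition above the campaign mean inhibition over all tested compounds plus 3 SD, cut at about 28% in these data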;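 further: 0% = plate median of test compound wells and 100% = 2 mM ZnCl2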
NS3 hel confirm – HCV NS3 helicase inhibition, confirmation assay; NS3 helicase DNA unwinding, Cy5 molecular beacon fluorescence; inhibition, % at 10.9 µM; AID 1943; shares compounds with HCV NS3 hel inh; hit rate 31% among 1,600;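 active means inhibition above the mean of all tested compounds plus 3 SD, cutoff set per campaign, cut at about 36% in these data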
DNA FID counter – intercalator displacement, NS3 helicase counter-screen. inhibition, % at 7.9 µM. shares compounds with HCV NS3 hel inh. hit rate 4% among 1,600. AID 1945. DNA fluorescent intercalator displacement, fluorescence; in the data active means inhibition above about 37%;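 further: 0% = vehicle and 100% = reference compound; higher means more displacement of ethidium bromide from the DNA hairpin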
DNA FID DR – counter-screen for HCV NS3 helicase inhibitors: DNA intercalator displacement dose response; shares compounds with HCV NS3 hel inh; fluorescent intercalator displacement from DNA, fluorescence; IC50, µM; 120 tested, under 10 active; AID 2172; call rule not given here
Active calls of the source: *; x = no result shown. This is a sample that favours compounds with a hit; in the whole collection about 4.5% have one here.

SMILES	XBP1 UPR activ	p97 inhibitor	CHOP inh	HCV NS3 hel inh	UPR CHOP act	M18AAP inhibitor	NS3 hel confirm	DNA FID counter	others
O=C1C(=C2CCCCC2)SC(=S)N1Cc1ccco1	-2	6	64	72*	-1	25	-23	-5
Cc1ccc(S(=O)(=O)N(C)CC(=O)Nc2cccnc2)cc1	-4	x	x	-5	1	-2	x	x
COc1ccc(C(=O)CC(=O)C(=O)Nc2ccc(Cl)cc2)cc1	x	x	x	43*	x	2	-2	15
O=[N+]([O-])c1cccc(C2CC(c3ccccc3)=NN2c2ccccc2)c1 (configuration not stated)	-5	x	x	-14	4	10	x	x
COc1ccc(NC(=O)c2cc(S(=O)(=O)NCC3COc4ccccc4O3)ccc2F)cc1 (configuration not stated)	-5	-1	45	-6	1	-2	x	x
O=C1C(=O)N(Cc2ccco2)C(c2cccs2)/C1=C(\O)c1cccc([N+](=O)[O-])c1 (configuration not stated)	-2	2	-8	43*	0	0	-1	17
CCCC(=O)Nc1ccc(-c2csc(N/N=C\c3ccncc3)n2)cc1	0	3	-11	38*	9	17	12	-3
COc1ccc(OC)c(/C=C/C(=O)N2CCCc3ccccc32)c1	3	-4	28	1	1	7	x	x
N#CC1=C(N)S[C@@H](C(=O)c2ccc(F)cc2)[C@@H]1c1cccs1	-1	9	10	39*	-2	19	7	16
Cc1cc(C)nc(OC(C(=O)O)C(OCCc2ccccc2)(c2ccccc2)c2ccccc2)n1 (configuration not stated)	-2	x	x	37*	1	12	107*	8
CN=c1scc(C)n1/N=C/c1ccc(O)cc1O	-2	5	2	-13	-1	16	x	x
O=C1Nc2ccc(Br)cc2/C1=C/c1ccc(C(=O)O)cc1	-5	x	x	35	2	11	x	x
CCOc1ccccc1N1CCN(c2nc(N)c(C#N)c(CC#N)c2C#N)CC1	6	-1	16	36*	-2	3	-18	-10
O=C(N/N=C/c1ccc([N+](=O)[O-])o1)c1cc(-c2cccc(Br)c2)nc2ccccc12	3	0	60	41*	14	11	38*	18
COc1ccc(-c2noc(=O)n2Cc2ccccc2F)cc1	-4	x	x	-9	2	1	x	x
O=C(O)c1cccc(N/N=C/c2ccc(-c3ccccc3)cc2)c1	x	4	32	11	x	1	x	x
CCCN(C(=O)COC(=O)Cn1c(=O)oc2ccccc21)c1c(N)n(Cc2ccccc2)c(=O)[nH]c1=O	-1	x	x	x	1	x	x	x
COc1ccc(/C=C2\SC(=S)N(NS(=O)(=O)c3ccc(C)cc3)C2=O)c(OC)c1	-2	x	x	111*	-1	5	80*	-26
CCOC(=O)C1=C(N)n2c(s/c(=C/c3ccco3)c2=O)=C(C(=O)OC)C1c1ccco1 (configuration not stated)	x	5	50	41*	x	22	-3	9
CCN(CC(=O)Nc1ccc(NC(C)=O)cc1)C(=O)CC1OC(=O)c2ccccc21 (configuration not stated)	1	x	x	x	1	x	x	x
Cc1ccc(/C=C2\OC(=O)c3ccccc32)cc1	0	-2	58	-2	5	-9	x	x
